Test results reported in ChEMBL document CHEMBL5724801, “EUbOPEN Chemogenomics Library - Multiplex” (2024).
“And” between values parts separate entries of the source, which are not always exact repeats. Equal values may be shown once.

System: Fibroblast
Test: Multiplex assay against human fibroblast
Format: toxicity, cell-based
How it was run: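 Live cells carried four stains from seeding: Hoechst33342, BioTracker Green Microtubule Cytoskeleton Dye, MitoTracker Red and Annexin V Alexa Fluor 680. They were imaged on a CQ1 microscope at 37°C and 5% CO2 after compound addition. Using CellPathfinder machine-learning gating, cells were split into Hoechst high-intensity objects or normal cells, normal cells into healthy, pyknosed or fragmented nuclei, and pyknosed cells into mitotic or apoptotic; tubulin, mitochondrial-mass and membrane-permeability phenotypes are per cents of healthy-nucleus cells.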

[1] = 12 h, 1 µM, compound concentration 1 uM
[2] = 12 h, 10 µM, compound concentration 10 uM
[3] = 24 h, 1 µM, compound concentration 1 uM
[4] = 24 h, 10 µM, compound concentration 10 uM
[5] = 48 h, 1 µM, compound concentration 1 uM
[6] = 48 h, 10 µM, compound concentration 10 uM

Question: With `NC1=NC(=O)/C(=C2\CCNC(=O)c3[nH]c4ccccc4c32)N1` as the compound, how does the “Population Apoptotic (%)” value [1] read?
Answer: 5.88% and 11.11%

Question: What about the “Population Healthy Nuclei (%)” value [1] of the same compound?
Answer: 60.61% and 85.31%

Question: What about the “Population Hoechst High Intensity Objects (%)” value [1] of the same compound?
Answer: 0%

Question: And the “Population Membrane Permeable-Phenotype (%)” value [1]?
Answer: 2% and 1.91%

Question: And the “Population Mitochondria Different-Phenotype (%)” value [1]?
Answer: 8% and 7.66%

Question: What about the “Population Mitotic Cells (%)” value [1] of the same compound?
Answer: 94.12% and 88.89%

Question: What about the “Population Normal (%)” value [1] of the same compound?
Answer: 100%

Question: And the “Population Pyknosed Nuclei (%)” value [1]?
Answer: 20.61% and 11.02%

Question: And the “Population Tubulin-Different-Phenotype (%)” value [1]?
Answer: 10% and 11.48%

Question: And the “Total Cell Count” value [1]?
Answer: 165 and 245

Question: And the “Population Fragmented Nuclei (%)” value [2]?
Answer: 8.29% and 5.11%

Question: What about the “Population Healthy Nuclei (%)” value [2] of the same compound?
Answer: 63.9% and 72.73%

Question: And the “Population Hoechst High Intensity Objects (%)” value [2]?
Answer: 0%

Question: And the “Population Membrane Permeable-Phenotype (%)” value [2]?
Answer: 3.82% and 2.34%

Question: And the “Population Mitochondria Different-Phenotype (%)” value [2]?
Answer: 7.63% and 9.38%

Question: What about the “Population Mitotic Cells (%)” value [2] of the same compound?
Answer: 92.98% and 76.92%

Question: And the “Population Normal (%)” value [2]?
Answer: 100%

Question: What about the “Population Pyknosed Nuclei (%)” value [2] of the same compound?
Answer: 27.8% and 22.16%

Question: And the “Population Tubulin-Different-Phenotype (%)” value [2]?
Answer: 9.92% and 14.06%

Question: And the “Total Cell Count” value [2]?
Answer: 205 and 176

Question: And the “Population Apoptotic (%)” value [3]?
Answer: 10% and 14.71%

Question: And the “Population Fragmented Nuclei (%)” value [3]?
Answer: 10% and 5.2%

Question: What about the “Population Healthy Nuclei (%)” value [3] of the same compound?
Answer: 73.33% and 81.2%

Question: And the “Population Hoechst High Intensity Objects (%)” value [3]?
Answer: 0%

Question: What about the “Population Membrane Permeable-Phenotype (%)” value [3] of the same compound?
Answer: 6.06% and 1.48%

Question: What about the “Population Mitochondria Different-Phenotype (%)” value [3] of the same compound?
Answer: 3.79% and 8.37%

Question: What about the “Population Mitotic Cells (%)” value [3] of the same compound?
Answer: 90% and 85.29%

Question: What about the “Population Normal (%)” value [3] of the same compound?
Answer: 100%

Question: And the “Population Pyknosed Nuclei (%)” value [3]?
Answer: 16.67% and 13.6%

Question: And the “Population Tubulin-Different-Phenotype (%)” value [3]?
Answer: 12.12% and 11.33%

Question: What about the “Total Cell Count” value [3] of the same compound?
Answer: 180 and 250

Question: What about the “Population Apoptotic (%)” value [4] of the same compound?
Answer: 4.92% and 12.82%

Question: And the “Population Fragmented Nuclei (%)” value [4]?
Answer: 6.84% and 5.46%

Question: What about the “Population Healthy Nuclei (%)” value [4] of the same compound?
Answer: 67.09% and 73.22%

Question: And the “Population Hoechst High Intensity Objects (%)” value [4]?
Answer: 0%

Question: What about the “Population Membrane Permeable-Phenotype (%)” value [4] of the same compound?
Answer: 5.1% and 0%

Question: And the “Population Mitochondria Different-Phenotype (%)” value [4]?
Answer: 3.82% and 5.97%

Question: What about the “Population Mitotic Cells (%)” value [4] of the same compound?
Answer: 95.08% and 87.18%

Question: What about the “Population Normal (%)” value [4] of the same compound?
Answer: 100%

Question: And the “Population Pyknosed Nuclei (%)” value [4]?
Answer: 26.07% and 21.31%

Question: And the “Population Tubulin-Different-Phenotype (%)” value [4]?
Answer: 12.1% and 15.67%

Question: What about the “Total Cell Count” value [4] of the same compound?
Answer: 234 and 183

Question: What about the “Population Fragmented Nuclei (%)” value [5] of the same compound?
Answer: 13% and 5%

Question: And the “Population Healthy Nuclei (%)” value [5]?
Answer: 83% and 91.25%

Question: And the “Population Hoechst High Intensity Objects (%)” value [5]?
Answer: 0%

Question: What about the “Population Membrane Permeable-Phenotype (%)” value [5] of the same compound?
Answer: 1.2% and 2.74%

Question: What about the “Population Mitotic Cells (%)” value [5] of the same compound?
Answer: 87.5% and 55.56%

Question: What about the “Population Normal (%)” value [5] of the same compound?
Answer: 100%

Question: And the “Population Pyknosed Nuclei (%)” value [5]?
Answer: 4% and 3.75%

Question: What about the “Population Tubulin-Different-Phenotype (%)” value [5] of the same compound?
Answer: 6.02% and 11.42%

Question: What about the “Total Cell Count” value [5] of the same compound?
Answer: 200 and 240

Question: What about the “Population Apoptotic (%)” value [6] of the same compound?
Answer: 19.05% and 14.29%

Question: And the “Population Fragmented Nuclei (%)” value [6]?
Answer: 4.95% and 6.88%

Question: What about the “Population Healthy Nuclei (%)” value [6] of the same compound?
Answer: 87.63% and 85.71%

Question: And the “Population Hoechst High Intensity Objects (%)” value [6]?
Answer: 0%

Question: And the “Population Membrane Permeable-Phenotype (%)” value [6]?
Answer: 0.4% and 4.32%

Question: And the “Population Mitochondria Different-Phenotype (%)” value [6]?
Answer: 11.69% and 2.47%

Question: What about the “Population Mitotic Cells (%)” value [6] of the same compound?
Answer: 80.95% and 85.71%

Question: And the “Population Normal (%)” value [6]?
Answer: 100%

Question: What about the “Population Pyknosed Nuclei (%)” value [6] of the same compound?
Answer: 7.42% and 7.41%

Question: What about the “Population Tubulin-Different-Phenotype (%)” value [6] of the same compound?
Answer: 6.45% and 14.2%

Question: What about the “Total Cell Count” value [6] of the same compound?
Answer: 283 and 189
